Activity calls are given as the source filed them. The rule behind the calls is not given here. Peptide text beside a SMILES is read from it.
Experiments:
[1] = target: Signal transducer and activator of transcription 3 (Mus musculus) (UniProt P42227); assay: Inhibition of IL6-induced STAT3 phosphorylation at S727 in CD4+ T lymphocytes isolated from C57BL/6J mouse preincubated for 2 hrs followed by activation with plate-bound anti-CD3/anti-CD28 for 15 mins by Western blot analysis
[2] = target: T1, Signal transducer and activator of transcription 6 (Homo sapiens) (UniProt P42226); assay: Inhibition of IL4-stimulated STAT6 phosphorylation at tyrosine 641 in human Beas-2B cells at 0.025 to 5 uM incubated for 2 hrs followed by stimulation with IL4 for 1 hr by Western blot assay; type: cell-based
T1 sequence (whole entry): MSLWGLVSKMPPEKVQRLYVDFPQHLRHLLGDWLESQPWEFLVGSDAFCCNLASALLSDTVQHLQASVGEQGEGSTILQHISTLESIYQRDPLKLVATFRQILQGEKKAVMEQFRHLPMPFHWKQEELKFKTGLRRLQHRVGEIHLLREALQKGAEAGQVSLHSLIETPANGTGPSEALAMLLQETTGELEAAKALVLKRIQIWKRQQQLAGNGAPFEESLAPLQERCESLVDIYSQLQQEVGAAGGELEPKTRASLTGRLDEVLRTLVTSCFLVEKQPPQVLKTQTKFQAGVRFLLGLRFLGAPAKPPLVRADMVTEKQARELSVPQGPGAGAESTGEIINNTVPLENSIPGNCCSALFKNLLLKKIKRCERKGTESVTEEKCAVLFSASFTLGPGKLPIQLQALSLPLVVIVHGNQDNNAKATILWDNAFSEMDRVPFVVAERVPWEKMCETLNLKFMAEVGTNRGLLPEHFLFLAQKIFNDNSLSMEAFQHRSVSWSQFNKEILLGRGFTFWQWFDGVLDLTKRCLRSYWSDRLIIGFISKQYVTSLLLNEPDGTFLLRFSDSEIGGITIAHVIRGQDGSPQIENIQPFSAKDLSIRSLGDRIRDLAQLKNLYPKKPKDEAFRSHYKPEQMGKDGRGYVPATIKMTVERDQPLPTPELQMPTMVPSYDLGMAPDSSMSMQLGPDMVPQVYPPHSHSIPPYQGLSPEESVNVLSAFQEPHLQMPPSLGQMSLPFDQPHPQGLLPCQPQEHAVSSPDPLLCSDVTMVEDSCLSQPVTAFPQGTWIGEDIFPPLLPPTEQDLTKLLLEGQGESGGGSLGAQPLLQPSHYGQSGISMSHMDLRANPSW
Outline: (§1)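 Beas-2B seeded at 3.0 × 10^5 cells/well the day before; prodrugs from DMSO stocks added to final concentrations for 2 h, then IL-4 (2 ng/mL) for 1 h. PBS-washed cells lysed with PMSF, protein by modified Lowry; blots blocked in 3% BSA/TBST, probed for pSTAT6 (Tyr641), stripped and reprobed for total STAT6; ECL on X-ray film.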

[3] = target: T2, Signal transducer and transcription activator 6 (Mus musculus) (UniProt P52633); assay: Inhibition of IL4-induced STAT6 phosphorylation at Y641 in CD4+ T lymphocytes isolated from C57BL/6J mouse preincubated for 2 hrs followed by activation with plate-bound anti-CD3/anti-CD28 and IL4 for 15 mins by Western blot analysis; type: cell-based
T2 sequence (whole entry): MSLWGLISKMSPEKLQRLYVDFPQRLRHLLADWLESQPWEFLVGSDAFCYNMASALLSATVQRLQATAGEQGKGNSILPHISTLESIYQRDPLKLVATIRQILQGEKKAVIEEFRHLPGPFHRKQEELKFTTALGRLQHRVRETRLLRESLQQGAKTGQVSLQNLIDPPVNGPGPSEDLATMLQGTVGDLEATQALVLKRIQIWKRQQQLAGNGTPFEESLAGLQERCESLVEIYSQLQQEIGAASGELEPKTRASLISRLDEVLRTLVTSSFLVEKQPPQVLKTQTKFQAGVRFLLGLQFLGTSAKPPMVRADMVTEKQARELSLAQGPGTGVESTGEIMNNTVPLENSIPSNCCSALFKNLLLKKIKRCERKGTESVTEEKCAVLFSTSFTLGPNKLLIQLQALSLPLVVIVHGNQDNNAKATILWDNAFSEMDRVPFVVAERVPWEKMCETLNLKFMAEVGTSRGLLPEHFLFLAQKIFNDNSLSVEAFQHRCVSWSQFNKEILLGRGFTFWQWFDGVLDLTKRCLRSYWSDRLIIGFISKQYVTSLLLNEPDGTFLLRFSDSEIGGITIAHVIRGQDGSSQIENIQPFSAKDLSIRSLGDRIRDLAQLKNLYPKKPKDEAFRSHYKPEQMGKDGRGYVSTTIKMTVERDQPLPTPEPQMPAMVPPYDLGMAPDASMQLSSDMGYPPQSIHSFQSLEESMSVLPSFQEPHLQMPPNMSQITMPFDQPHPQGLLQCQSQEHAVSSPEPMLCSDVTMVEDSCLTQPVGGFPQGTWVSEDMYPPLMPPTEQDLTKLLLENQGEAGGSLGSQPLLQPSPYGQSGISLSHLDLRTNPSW
Outline: (§2)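 CD4+ T cells from C57BL/6J mice, sorted by AutoMACS; activated 15 min with plate-bound anti-CD3 and/or anti-CD28 with IL-2, IL-6 or IL-4; lysed with protease inhibitors plus 10 mM NaF and 1 mM Na3VO4; Bradford-normalised immunoblots for pSTAT1 (Tyr701), pSTAT5 (Tyr694), pSTAT6 (Tyr641) and total STATs.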

[4] = species: Mus musculus; assay: Inhibition of IL2-induced STAT5 phosphorylation at Y694 in CD4+ T lymphocytes isolated from C57BL/6J mouse at 0.5 to 5 uM preincubated for 2 hrs followed by activation with plate-bound anti-CD3/anti-CD28 and IL2 for 15 mins by Western blot analysis; type: cell-based
Outline: as §2

[5] = target: T3, Signal transducer and activator of transcription 1 (Mus musculus) (UniProt P42225); assay: Inhibition of IL6-induced STAT1 phosphorylation at Y701 in CD4+ T lymphocytes isolated from C57BL/6J mouse preincubated for 2 hrs followed by activation with plate-bound anti-CD3/anti-CD28 and IL6 for 15 mins by Western blot analysis; type: cell-based
T3 sequence (whole entry): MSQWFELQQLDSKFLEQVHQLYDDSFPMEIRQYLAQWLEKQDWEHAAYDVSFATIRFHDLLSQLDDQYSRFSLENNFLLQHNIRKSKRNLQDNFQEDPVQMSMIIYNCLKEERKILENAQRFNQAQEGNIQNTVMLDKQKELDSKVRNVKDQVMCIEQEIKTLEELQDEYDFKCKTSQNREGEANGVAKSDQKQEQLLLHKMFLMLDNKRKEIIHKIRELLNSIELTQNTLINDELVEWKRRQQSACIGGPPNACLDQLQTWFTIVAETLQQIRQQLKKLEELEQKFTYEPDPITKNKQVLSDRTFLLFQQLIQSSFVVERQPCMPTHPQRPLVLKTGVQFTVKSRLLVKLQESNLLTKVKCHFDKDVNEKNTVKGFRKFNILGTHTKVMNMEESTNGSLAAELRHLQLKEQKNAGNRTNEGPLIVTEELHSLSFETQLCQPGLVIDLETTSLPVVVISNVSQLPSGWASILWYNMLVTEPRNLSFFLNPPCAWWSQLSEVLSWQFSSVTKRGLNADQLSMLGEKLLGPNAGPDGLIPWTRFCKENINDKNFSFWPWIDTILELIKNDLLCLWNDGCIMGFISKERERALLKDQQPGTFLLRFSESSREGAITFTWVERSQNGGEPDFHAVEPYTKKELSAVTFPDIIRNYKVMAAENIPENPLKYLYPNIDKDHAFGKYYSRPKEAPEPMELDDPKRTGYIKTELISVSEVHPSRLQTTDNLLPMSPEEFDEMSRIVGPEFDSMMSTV
Outline: as §2

[6] = Cytotoxicity against human BEAS2B cells assessed as cell viability after 72 hrs by MTS assay; type: cell-based; conditions: beas-2b
Outline: (§3)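 Beas-2B seeded at 2000 cells/well; 10 mM DMSO stocks serially diluted in DMSO and equal amounts added to cultures; 72 h at 37 °C; medium replaced by 1:5 MTS/PBS, 1 h further incubation; viable cells read as optical density at 490 nm.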

[7] = target: T1, Signal transducer and activator of transcription 6 (Homo sapiens); assay: Inhibition of IL4-induced STAT6 phosphorylation at tyrosine 641 in human Beas-2B cells at 0.05 to 5 uM incubated for 2 hrs followed by stimulation with IL4 for 1 hr by Western blot assay; type: cell-based
Outline: as §1

[8] = target: RAC-alpha serine/threonine-protein kinase (Homo sapiens) (UniProt P31749); assay: Inhibition of EGF-induced AKT phosphorylation at S473 in human MDA-MB-468 cells at 100 nM incubated for 2 hrs followed by stimulation with EGF for 1 hr by Western blot assay; type: cell-based
RAC-alpha serine/threonine-protein kinase (Homo sapiens), sequence (P31749 whole entry): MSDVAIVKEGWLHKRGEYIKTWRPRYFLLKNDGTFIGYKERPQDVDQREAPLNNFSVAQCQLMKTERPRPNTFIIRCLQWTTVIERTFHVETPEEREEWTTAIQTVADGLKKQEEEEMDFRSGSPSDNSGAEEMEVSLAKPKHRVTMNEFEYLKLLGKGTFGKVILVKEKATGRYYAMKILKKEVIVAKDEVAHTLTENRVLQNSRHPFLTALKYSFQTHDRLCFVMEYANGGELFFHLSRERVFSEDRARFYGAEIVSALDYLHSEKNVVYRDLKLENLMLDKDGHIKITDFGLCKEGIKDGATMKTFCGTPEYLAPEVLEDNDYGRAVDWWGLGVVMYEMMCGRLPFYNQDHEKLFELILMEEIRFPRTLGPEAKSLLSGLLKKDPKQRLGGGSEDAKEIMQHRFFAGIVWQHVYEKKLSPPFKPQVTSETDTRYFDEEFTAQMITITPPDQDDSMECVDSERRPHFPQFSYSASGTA

[9] = target: RAC-alpha serine/threonine-protein kinase (Homo sapiens) (UniProt P31749); assay: Inhibition of EGF-induced AKT phosphorylation at S473 in human MDA-MB-468 cells at 5 uM incubated for 2 hrs followed by stimulation with EGF for 1 hr by Western blot assay; type: cell-based
[10] = target: T1, Signal transducer and activator of transcription 6 (Homo sapiens); assay: Inhibition of IL4-induced STAT6 phosphorylation in human MDA-MB-468 cells at 0.1 to 5 uM incubated for 2 hrs followed by stimulation with IL4 for 1 hr by Western blot assay; type: cell-based
Outline: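 MDA-MB-468 breast cancer cells serum-starved, treated with prodrugs, then IL-4 stimulated; pSTAT6 read by Western blot.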

[11] = target: T1, Signal transducer and activator of transcription 6 (Homo sapiens); assay: Inhibition of IL4-induced STAT6 phosphorylation at tyrosine 641 in human Beas-2B cells at 50 to 100 nM incubated for 2 hrs followed by stimulation with IL4 for 1 hr by Western blot assay; type: cell-based
Outline: as §1

[12] = Cytotoxicity against human BEAS2B cells assessed as cell viability at <=1 uM after 72 hrs by MTS assay; type: cell-based; conditions: beas-2b
Outline: as §3

[13] = target: T4, Signal transducer and activator of transcription 6 (Homo sapiens, UniProt P42226); assay: Inhibition of STAT6 (unknown origin) expressed in Escherichia coli using FAM-Ala-pTyr-Lys-ProPhe-Gln-Asp-Leu-Ile-NH2 as substrate by fluorescence polarization assay
T4 sequence (P42226 whole entry): T1 sequence (whole entry)
Outline: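 His6-tagged STAT6 construct (coiled-coil, DNA-binding, linker and SH2 domains), purified by nickel IMAC; competitive FP binding. STAT6 at 480 nM mixed with 20 nM FAM-labelled phosphopeptide probe, then equal volume of serially diluted peptides (from 200 μM) added. Buffer: 50 mM NaCl, 10 mM Hepes, 1 mM Na4EDTA, 2 mM DTT, 1% NP-40. mP plotted against log concentration; IC50 by nonlinear regression; triplicate, three probe preparations; mean ± SD.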

[14] = target: T1, Signal transducer and activator of transcription 6 (Homo sapiens); assay: Inhibition of IL4-induced STAT6 phosphorylation at tyrosine 641 in human Beas-2B cells at 100 to 500 nM incubated for 2 hrs followed by stimulation with IL4 for 1 hr by Western blot assay; type: cell-based
Outline: as §1

[15] = target: T1, Signal transducer and activator of transcription 6 (Homo sapiens); assay: Inhibition of IL-13-stimulated STAT6 SH2 domain phosphorylation in human Beas-2B cells assessed as inhibition of CCL26 mRNA expression at 100 nM preincubated for 2 hrs followed by stimulation with IL-13 for 24 hrs by RT-PCR analysis relative to control
[16] = target: T1, Signal transducer and activator of transcription 6 (Homo sapiens); assay: Inhibition of IL-13-stimulated STAT6 SH2 domain phosphorylation in human Beas-2B cells assessed as inhibition of CCL26 mRNA expression preincubated for 2 hrs followed by stimulation with IL-13 for 24 hrs by RT-PCR analysis

Signal transducer and activator of transcription 3 (Mus musculus), sequence (P42227 whole entry): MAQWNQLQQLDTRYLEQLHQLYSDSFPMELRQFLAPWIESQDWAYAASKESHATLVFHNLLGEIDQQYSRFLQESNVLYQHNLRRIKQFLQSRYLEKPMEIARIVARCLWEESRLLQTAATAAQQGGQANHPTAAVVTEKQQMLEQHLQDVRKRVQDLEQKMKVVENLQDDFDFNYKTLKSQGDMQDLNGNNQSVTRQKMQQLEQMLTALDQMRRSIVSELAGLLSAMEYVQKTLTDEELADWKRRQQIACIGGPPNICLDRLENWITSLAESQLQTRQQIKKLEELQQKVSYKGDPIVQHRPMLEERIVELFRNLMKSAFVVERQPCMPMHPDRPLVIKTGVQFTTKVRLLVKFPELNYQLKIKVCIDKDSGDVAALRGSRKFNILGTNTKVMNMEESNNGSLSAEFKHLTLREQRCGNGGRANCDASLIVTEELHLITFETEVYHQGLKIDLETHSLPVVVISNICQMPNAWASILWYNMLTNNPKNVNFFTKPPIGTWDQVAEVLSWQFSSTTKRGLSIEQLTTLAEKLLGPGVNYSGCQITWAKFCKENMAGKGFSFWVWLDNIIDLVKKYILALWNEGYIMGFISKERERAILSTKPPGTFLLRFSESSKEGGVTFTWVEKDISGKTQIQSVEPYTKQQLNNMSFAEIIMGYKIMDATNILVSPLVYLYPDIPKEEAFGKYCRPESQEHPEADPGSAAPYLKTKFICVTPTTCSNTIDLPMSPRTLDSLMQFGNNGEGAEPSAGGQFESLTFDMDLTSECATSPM

SMILES | inhibition [1] | inhibition [3] | inhibition [4] | inhibition [5] | Activity [6] | IC50 [13] [nM] | other results
C/C(=C\C(=O)N[C@H](C(=O)N1CCC[C@H]1C(=O)N(C)C1CCCCC1)C(C)(C)C)c1ccc(C(F)(F)P(=O)(OCOC(=O)C(C)(C)C)OCOC(=O)C(C)(C)C)cc1 | inactive | Active | Active | inactive | Non-toxic |  | inhibition [2]: Active
CC(C)(C)C(=O)OCOP(=O)(OCOC(=O)C(C)(C)C)C(F)(F)c1ccc(/C=C/C(=O)N[C@H](C(=O)N2CCC[C@H]2C(=O)Nc2ccccc2)C(C)(C)C)cc1 | inactive | Active | inactive | inactive | Toxic |  | inhibition [7]: Active; inhibition [8]: Active
CN(C(=O)[C@@H]1CCCN1C(=O)[C@@H](NC(=O)/C=C/c1ccc(C(F)(F)P(=O)(OCOC(=O)C(C)(C)C)OCOC(=O)C(C)(C)C)cc1)C(C)(C)C)c1ccccc1 | inactive | Active | Active | inactive | Non-toxic |  | inhibition [9]: Active; inhibition [10]: Active; inhibition [11]: Active; Activity [12]: Non-toxic
C/C(=C\C(=O)N[C@H](C(=O)N1CCC[C@H]1C(=O)NCc1ccccc1)C(C)(C)C)c1ccc(OP(=O)(O)O)cc1 |  |  |  |  |  | 340 | 
C/C(=C\C(=O)N[C@H](C(=O)N1CCCC1CCCCc1ccccc1)C(C)(C)C)c1ccc(OP(=O)(O)O)cc1 (stereo partly drawn) |  |  |  |  |  | 1070 | 
CN(C(=O)[C@@H]1CCCN1C(=O)[C@@H](NC(=O)/C=C/c1ccc(OP(=O)(O)O)cc1)C(C)(C)C)c1ccccc1 |  |  |  |  |  | 870 | 
CC(C)(C)C(=O)OCOP(=O)(OCOC(=O)C(C)(C)C)C(F)(F)c1ccc(/C=C/C(=O)N[C@H](C(=O)N2CCC[C@H]2C(=O)N(c2ccccc2)c2ccccc2)C(C)(C)C)cc1 | inactive | Active | Active | inactive |  |  | inhibition [10]: Active; Activity [12]: Non-toxic; inhibition [14]: Active
NCCCC[C@H](NC(=O)[C@H](Cc1ccc(OP(=O)(O)O)cc1)NC(=O)/C=C/c1ccccc1)C(=O)N1CCC[C@H]1C(=O)N[C@@H](Cc1ccccc1)C(N)=O (HELM PEPTIDE1{[O=C(/C=C/c1ccccc1)[*:2]].[O=C([C@H](Cc1ccc(OP(=O)(O)O)cc1)N[*:1])[*:2]].K.P.F.[am]}$$$$V2.0) |  |  |  |  |  | 6600 | 
CC(C)(C)C(=O)OCOP(=O)(OCOC(=O)C(C)(C)C)C(F)(F)c1ccc(/C=C/C(=O)N[C@H](C(=O)N2CCC[C@H]2C(=O)N(c2ccccc2)c2ccc(I)cc2)C(C)(C)C)cc1 | inactive | inactive |  | inactive |  |  | inhibition [15]: > 50%; inhibition [16]: Dose-dependent effect
